In brackets after ≈: the same amount, converted by molar mass.
Legend:
[1] = tested on: Staphylococcus epidermidis; test: Antimicrobial activity against Staphylococcus epidermidis MTCC 3615 assessed as zone of inhibition at 1 mg/disc after 24 hrs incubation by disc diffusion assay; format: functional
In short: (§1)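 Inocula grown in Mueller Hinton broth for 24 h at 37 °C and swabbed onto Mueller Hinton agar. Discs carried 1 mg compound each and stood 30 min at room temperature before 24 h incubation at 37 °C. Solvent as negative control. Inhibition zones recorded in mm; experiment done twice.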

Staphylococcus aureus [2] = test: Antimicrobial activity against Staphylococcus aureus MTCC 96 assessed as zone of inhibition at 1 mg/disc after 24 hrs incubation by disc diffusion assay; format: functional; in short: as §1
Staphylococcus aureus [3] = test: Antimicrobial activity against methicillin-resistant Staphylococcus aureus assessed as zone of inhibition at 1 mg/disc after 24 hrs incubation by disc diffusion assay; format: functional
In short: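 Inoculum grown in Mueller Hinton broth 24 h at 37°C, swabbed onto Mueller Hinton agar and dried 10 min. Discs loaded at 1 mg/disc, then 30 min at room temperature for diffusion. Plates incubated 24 h at 37°C. Solvent negative control; streptomycin positive control. Zone of inhibition read in mm; experiment done twice.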

Micrococcus luteus [4] = test: Antimicrobial activity against Micrococcus luteus MTCC 106 assessed as zone of inhibition at 1 mg/disc after 24 hrs incubation by disc diffusion assay; format: functional; in short: as §1
Klebsiella aerogenes [5] = test: Antimicrobial activity against Enterobacter aerogenes MTCC 111 assessed as zone of inhibition at 1 mg/disc after 24 hrs incubation by disc diffusion assay; format: functional; in short: as §1
Salmonella typhimurium [6] = test: Antimicrobial activity against Salmonella typhimurium MTCC 1251 assessed as zone of inhibition at 1 mg/disc after 24 hrs incubation by disc diffusion assay; format: functional, Salmonella enterica subsp. enterica serovar Typhimurium; in short: as §1
Klebsiella pneumoniae [7] = test: Antimicrobial activity against Klebsiella pneumonia MTCC 109 assessed as zone of inhibition at 1 mg/disc after 24 hrs incubation by disc diffusion assay; format: functional; in short: as §1
Proteus vulgaris [8] = test: Antimicrobial activity against Proteus vulgaris MTCC 1771 assessed as zone of inhibition at 1 mg/disc after 24 hrs incubation by disc diffusion assay; format: functional; in short: as §1
Shigella flexneri [9] = test: Antimicrobial activity against Shigella flexneri MTCC 1457 assessed as zone of inhibition at 1 mg/disc after 24 hrs incubation by disc diffusion assay; format: functional; in short: as §1
Candida albicans = test: Antifungal activity against Candida albicans MTCC 227 assessed as zone of inhibition at 1 mg/disc after 48 hrs incubation by disc diffusion assay; format: functional
In short: (§2)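 Disc diffusion on Mueller Hinton agar with swabbed cultures, 1 mg compound per disc. Discs stood 30 min at room temperature for diffusion, then plates incubated 48 h at 28 °C. Solvent as negative control. Yeast pre-grown in Sabouraud dextrose broth at 28 °C for 48-72 h; filamentous fungal spores came from SDA slants grown 10 days at 28 °C. Zone diameters in mm; run twice.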

Malassezia pachydermatis = test: Antifungal activity against Malassezia pachydermatis assessed as zone of inhibition at 1 mg/disc after 48 hrs incubation by disc diffusion assay; format: functional; in short: as §2
[10] = tested on: Staphylococcus epidermidis; test: Antimicrobial activity against Staphylococcus epidermidis MTCC 3615 assessed as absence of visible growth after 48 to 72 hrs; format: functional
Staphylococcus aureus [11] = test: Antimicrobial activity against Staphylococcus aureus MTCC 96 assessed as absence of visible growth after 48 to 72 hrs; format: functional
Staphylococcus aureus [12] = test: Antimicrobial activity against methicillin-resistant Staphylococcus aureus assessed as absence of visible growth after 48 to 72 hrs; format: functional
In short: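 Broth two-fold serial dilution in 96-well plates, 1000 to 7.81 µg/mL, compound dissolved in DMSO (2%). Inoculum grown in Mueller Hinton broth 24 h at 37°C. Streptomycin positive control. 5 µl of tested broth plated on MHA; MIC is the lowest concentration inhibiting visible growth on agar.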

Micrococcus luteus [13] = test: Antimicrobial activity against Micrococcus luteus MTCC 106 assessed as absence of visible growth after 48 to 72 hrs; format: functional
Klebsiella aerogenes [14] = test: Antimicrobial activity against Enterobacter aerogenes MTCC 111 assessed as absence of visible growth after 48 to 72 hrs; format: functional
Salmonella typhimurium [15] = test: Antimicrobial activity against Salmonella typhimurium MTCC 1251 assessed as absence of visible growth after 48 to 72 hrs; format: functional, Salmonella enterica subsp. enterica serovar Typhimurium; details: Salmonella enterica
Klebsiella pneumoniae [16] = test: Antimicrobial activity against Klebsiella pneumonia MTCC 109 assessed as absence of visible growth after 48 to 72 hrs; format: functional
Proteus vulgaris [17] = test: Antimicrobial activity against Proteus vulgaris MTCC 1771 assessed as absence of visible growth after 48 to 72 hrs; format: functional
Shigella flexneri [18] = test: Antimicrobial activity against Shigella flexneri MTCC 1457 assessed as absence of visible growth after 24 hrs
Shigella flexneri [19] = test: Antimicrobial activity against Shigella flexneri MTCC 1457 assessed as absence of visible growth after 48 to 72 hrs; format: functional
[20] = tested on: Staphylococcus epidermidis; test: Antimicrobial activity against Staphylococcus epidermidis MTCC 3615 assessed as absence of visible growth after 24 hrs
A549 [21] = test: Anticancer activity against human A549 cells assessed as cell growth inhibition at 5 ug/ml by MTT assay; format: functional; details: read-out: GI
In short: (§3)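 A549 cells kept in DMEM with 10% FBS, 2 mM L-glutamine, penicillin/streptomycin, pH 7.2. Seeded at 5000 cells/well in medium with compound at 5–50 µg/mL. Grown at 37 °C, 5% CO2. Medium then replaced by 1 mg/mL MTT for 4 h and formazan dissolved in DMSO. Absorbance read at 540 nm; three replicate experiments.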

A549 [22] = test: Anticancer activity against human A549 cells assessed as cell growth inhibition at 10 ug/ml by MTT assay; format: functional; details: read-out: GI; in short: as §3
A549 [23] = test: Anticancer activity against human A549 cells assessed as cell growth inhibition at 20 ug/ml by MTT assay; format: functional; details: read-out: GI; in short: as §3
A549 [24] = test: Anticancer activity against human A549 cells assessed as cell growth inhibition at 30 ug/ml by MTT assay; format: functional; details: read-out: GI; in short: as §3
A549 [25] = test: Anticancer activity against human A549 cells assessed as cell growth inhibition at 40 ug/ml by MTT assay; format: functional; details: read-out: GI; in short: as §3
A549 [26] = test: Anticancer activity against human A549 cells assessed as cell growth inhibition at 50 ug/ml by MTT assay; format: functional; details: read-out: GI; in short: as §3
Klebsiella pneumoniae [27] = test: Antimicrobial activity against Klebsiella pneumonia MTCC 109 assessed as absence of visible growth after 24 hrs

Row | SMILES | inhibition zone (IZ) [1] [mm] | inhibition zone (IZ) (Staphylococcus aureus [2]) [mm] | inhibition zone (IZ) (Staphylococcus aureus [3]) [mm] | inhibition zone (IZ) (Micrococcus luteus [4]) [mm] | inhibition zone (IZ) (Klebsiella aerogenes [5]) [mm] | inhibition zone (IZ) (Salmonella typhimurium [6]) [mm] | inhibition zone (IZ) (Klebsiella pneumoniae [7]) [mm] | inhibition zone (IZ) (Proteus vulgaris [8]) [mm] | inhibition zone (IZ) (Shigella flexneri [9]) [mm] | inhibition zone (IZ) (Candida albicans) [mm] | inhibition zone (IZ) (Malassezia pachydermatis) [mm] | MIC [10] [µg/mL] | MIC (Staphylococcus aureus [11]) [µg/mL] | MIC (Staphylococcus aureus [12]) [µg/mL] | MIC (Micrococcus luteus [13]) [µg/mL] | MIC (Klebsiella aerogenes [14]) [µg/mL] | MIC (Salmonella typhimurium [15]) [µg/mL] | MIC (Klebsiella pneumoniae [16]) [µg/mL] | MIC (Proteus vulgaris [17]) [µg/mL] | MIC (Shigella flexneri [18]) [µg/mL] | other results
1 | COc1ccc([C@H]2[C@@H]3CCCC=C3C(C#N)=C(N)C23C(=O)CCCC3=O)cc1 (relative stereo) | 13 | 14 | 15 | 21 | 14 | 11 | 16 | 17 | 19 | 10 | 9 | 250 (≈ 664 µM) | 250 (≈ 664 µM) | 250 (≈ 664 µM) | 250 (≈ 664 µM) | 250 (≈ 664 µM) | 250 (≈ 664 µM) | 125 (≈ 332 µM) | 125 (≈ 332 µM) | 125 (≈ 332 µM) | –
2 | CN[C@@H]1[C@H](O[C@H]2[C@H](O[C@H]3[C@H](O)[C@@H](O)[C@H](N=C(N)N)[C@@H](O)[C@@H]3N=C(N)N)O[C@@H](C)[C@]2(O)C=O)O[C@@H](CO)[C@H](O)[C@H]1O [STREPTOMYCIN] | 26 | 14 | 30 | 26 | 22 | 18 | 20 | 30 | 30 | – | – | 6.25 (≈ 10.7 µM) | 6.25 (≈ 10.7 µM) | 6.25 (≈ 10.7 µM) | 6.25 (≈ 10.7 µM) | 25 (≈ 43 µM) | 30 (≈ 51.6 µM) | 6.25 (≈ 10.7 µM) | 6.25 (≈ 10.7 µM) | 6.25 (≈ 10.7 µM) | –
3 | Cc1ccc([C@H]2[C@@H]3CCCC=C3C(C#N)=C(N)C23C(=O)c2ccccc2C3=O)cc1 (relative stereo) | 10 | 10 | 11 | 9 | 13 | 14 | 15 | 10 | 8 | 10 | 11 | – | 250 (≈ 634 µM) | 250 (≈ 634 µM) | 1000 (≈ 2540 µM) | 250 (≈ 634 µM) | 250 (≈ 634 µM) | 250 (≈ 634 µM) | 500 (≈ 1270 µM) | – | MIC (Shigella flexneri [19]): 1000 µg/mL (≈ 2540 µM); MIC [20]: 500 µg/mL (≈ 1270 µM)
4 | N#CC1=C(N)[C@]2(C(=O)Nc3ccccc32)[C@@H](c2cccs2)[C@@H]2CCCC=C12 | 19 | 13 | 21 | 15 | 17 | 15 | 16 | 23 | 25 | 10 | 12 | 125 (≈ 335 µM) | 250 (≈ 669 µM) | 62.5 (≈ 167 µM) | 250 (≈ 669 µM) | 125 (≈ 335 µM) | 250 (≈ 669 µM) | 125 (≈ 335 µM) | 62.5 (≈ 167 µM) | 62.5 (≈ 167 µM) | inhibition of growth at 5 µg/mL (A549 [21]): 25.7%; inhibition of growth at 10 µg/mL (A549 [22]): 45.8%; inhibition of growth at 20 µg/mL (A549 [23]): 62.4%; inhibition of growth at 30 µg/mL (A549 [24]): 67.8%; inhibition of growth at 40 µg/mL (A549 [25]): 75.9%; inhibition of growth at 50 µg/mL (A549 [26]): 83.9%
5 | Cc1ccc([C@H]2[C@@H]3CCC=C3C(C#N)=C(N)C23C(=O)c2ccccc2C3=O)cc1 (relative stereo) | 14 | 17 | 12 | 12 | 15 | 10 | 15 | 16 | 13 | 10 | 13 | – | 125 (≈ 329 µM) | 250 (≈ 657 µM) | 250 (≈ 657 µM) | 250 (≈ 657 µM) | 500 (≈ 1310 µM) | 250 (≈ 657 µM) | 125 (≈ 329 µM) | – | MIC (Shigella flexneri [19]): 250 µg/mL (≈ 657 µM); MIC [20]: 250 µg/mL (≈ 657 µM)
6 | N#CC1=C(N)C2(C(=O)c3ccccc3C2=O)[C@@H](c2ccc(Cl)cc2)[C@@H]2CCCCC=C12 (relative stereo) | 17 | 13 | 21 | 21 | 18 | 18 | 17 | 23 | 22 | 13 | 12 | – | 250 (≈ 583 µM) | 62.5 (≈ 146 µM) | 62.5 (≈ 146 µM) | 125 (≈ 291 µM) | 125 (≈ 291 µM) | – | 62.5 (≈ 146 µM) | 62.5 (≈ 146 µM) | inhibition of growth at 5 µg/mL (A549 [21]): 12.1%; inhibition of growth at 10 µg/mL (A549 [22]): 28.1%; inhibition of growth at 20 µg/mL (A549 [23]): 47.5%; inhibition of growth at 30 µg/mL (A549 [24]): 56.2%; inhibition of growth at 40 µg/mL (A549 [25]): 62.4%; inhibition of growth at 50 µg/mL (A549 [26]): 78.8%; MIC (Klebsiella pneumoniae [27]): 125 µg/mL (≈ 291 µM); MIC [20]: 125 µg/mL (≈ 291 µM)

— ChEMBL document CHEMBL3286367, “Synthesis of new class of spirocarbocycle derivatives by multicomponent domino reaction and their evaluation for antimicrobial, anticancer activity and molecular docking studies” (2014)
